According to ChEMBL document CHEMBL3593210, “Pentamidine analogs as inhibitors of [(3)H]MK-801 and [(3)H]ifenprodil binding to rat brain NMDA receptors” (Bioorg Med Chem, 2015):
pIC50: −log10 of the molar value.

Assays:
Glutamate NMDA receptor [1] = assay: Displacement of [3H]-MK-801 from rat cortical membranes NMDA receptor by beta counting analysis in absence of spermine
Procedure, shortened: (§1)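 Membranes from rat frontoparietal cortex and hippocampus, prepared in 50 mM Tris acetate pH 7.0. 5 nM [3H]MK-801 was incubated with membranes (~1 mg wet tissue) for 3 h at 23 °C in 10 mM Tris acetate pH 7.0 with 10 µM glutamate and glycine, in triplicate, with or without 30 µM spermine. Compounds were tested at 3–4 concentrations. Nonspecific binding was set with 100 µM (S)-ketamine. Bound ligand was filtered and scintillation-counted. Spermine sensitivity = IC50 (with spermine)/IC50 (without).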

Glutamate NMDA receptor [2] = assay: Displacement of [3H]-MK-801 from rat cortical membranes NMDA receptor by beta counting analysis in presence of 30 uM spermine; procedure, shortened: as §1
[3] = target: Glutamate NMDA receptor (Rattus norvegicus) (UniProt P35439+Q00959+Q00960+Q00961+Q62645+Q8VHN2+Q9R1M7); assay: Ratio of IC50 for displacement of [3H]-MK-801 from rat cortical membranes NMDA receptor in presence of 30 uM spermine to IC50 for displacement of [3H]-MK-801 from rat cortical membranes NMDA receptor in absence of 30 spermine; procedure, shortened: as §1
Glutamate NMDA receptor [4] = assay: Displacement of [3H]-ifenprodil from rat cortical membranes NMDA receptor by beta counting analysis in absence of spermine

| SMILES | pIC50 (Glutamate NMDA receptor [1]) | pIC50 (Glutamate NMDA receptor [2]) | Ratio IC50 [3] | pIC50 (Glutamate NMDA receptor [4]) |
| --- | --- | --- | --- | --- |
| CN(CCN(C)c1ccc(C(=N)N)cc1)c1ccc(C(=N)N)cc1 | 5.57 | 4.26 | 20.9 | 4.77 |
| N=C(N)c1ccc(NCCCCCCCCNc2ccc(C(=N)N)cc2)cc1 | 5.14 | 4.51 | 4.37 |  |
| N=C(N)c1ccc(NC(=O)c2ccc(C(=O)Nc3ccc(C(=N)N)cc3)cc2)cc1 | 4.27 | 4.28 | 0.96 |  |
| N=C(N)c1ccc(C(=O)NCCCNC(=O)c2ccc(C(=N)N)cc2)cc1 | < 3.00 | < 3.00 |  |  |
| c1cc(N2CCCN(c3ccc(C4=NCCCN4)cc3)CC2)ccc1C1=NCCCN1 | 4.89 | 3.84 | 11.7 |  |
| N=C(N)c1ccc(-c2ccc(-c3nc4ccc(C(=N)N)cc4[nH]3)s2)cc1 | 5.49 | 4.87 | 4.14 |  |
| N=C(NC1CCCC1)c1ccc(N2CCCN(c3ccc(C(=N)NC4CCCC4)cc3)CC2)cc1 | 5.09 | 4.07 | 10.6 |  |
| CC(C)NC(=N)c1ccc(NC(=O)c2cccc(C(=O)Nc3ccc(C(=N)NC(C)C)cc3)n2)cc1 | 5.16 | 4.13 | 10.8 | 4.31 |
| NCCCCCCCCCCCCN |  | 3.61 | 32.9 | 3.02 |
| CCN(CCNc1ccc(C(=N)N)cc1)c1ccc(C(=N)N)cc1 | 5.58 | 4.32 | 19.3 | 4.89 |
| N=C(N)c1ccc(NC(=O)c2cccc(C(=O)Nc3ccc(C(=N)N)cc3)c2)cc1 | 4.37 | 4.44 | 0.97 |  |
| N=C(N)c1ccc(OCCCCOc2ccc(C(=N)N)cc2)cc1 | 4.75 |  |  |  |
| CC/N=C(\N)c1ccc(-c2ccc(-c3ccc(/C(N)=N/CC)cc3)o2)cc1 | 4.91 | 4.51 | 2.56 |  |
| N=C(NC1CCCC1)c1ccc(N2CCN(c3ccc(C(=N)NC4CCCC4)cc3)CC2)cc1 | 5.03 | 3.80 | 19.3 |  |
| N=C(N)c1ccc(NC(=O)CCCCC(=O)Nc2ccc(C(=N)N)cc2)cc1 | 3.78 | 3.36 | 3.46 |  |
| N=C(N)c1ccc(OC(=O)c2ccc(C(=O)Oc3ccc(C(=N)N)cc3)cc2)cc1 [BIS(4-CARBAMIMIDOYLPHENYL)TEREPHTHALATE] | 4.97 | 4.33 | 3.98 | 4.57 |
| N=C(N)c1ccc(C(=O)NCCCCCNC(=O)c2ccc(C(=N)N)cc2)cc1 | 3.16 | < 3.00 |  |  |
| c1cc(N2CCN(c3ccc(C4=NCCN4)cc3)CC2)ccc1C1=NCCN1 | 5.19 | 3.97 | 15.1 |  |
| N=C(N)c1ccc(NC(=O)CCCCCCCCCCC(=O)Nc2ccc(C(=N)N)cc2)cc1 | 5.02 | 4.56 | 2.98 |  |
| Cc1ccc(S(=O)(=O)N(CCOc2ccc(C(=N)N)cc2)CCOc2ccc(C(=N)N)cc2)cc1 | 6.62 | 5.88 | 6.28 | 6.39 |
| N=C(N)c1ccc(OCc2ccc(COc3ccc(C(=N)N)cc3)cc2)cc1 | 5.28 | 4.59 | 5.25 | 4.97 |

| SMILES | pIC50 (Glutamate NMDA receptor [1]) | pIC50 (Glutamate NMDA receptor [2]) | Ratio IC50 [3] | pIC50 (Glutamate NMDA receptor [4]) |
| --- | --- | --- | --- | --- |
| CC(C)NC(=N)c1ccc(NC(=O)c2ccc(C(=O)Nc3ccc(C(=N)NC(C)C)cc3)o2)cc1 | 4.97 | 3.76 | 16.9 |  |
| CCCCNC(=N)c1ccc(N2CCCN(c3ccc(C(=N)NCCCC)cc3)CC2)cc1 | 5.00 | 3.99 | 11.2 |  |
| c1cc(N2CCN(c3ccc(C4=NCCCN4)cc3)CC2)ccc1C1=NCCCN1 | 4.62 | 3.58 | 13.6 |  |
| C/N=C(\N)c1ccc(-c2ccc(-c3ccc(/C(N)=N/C)cc3)o2)cc1 | 5.16 | 4.62 | 3.47 |  |
| N=C(N)c1ccc(NC(=O)c2cccc(C(=O)Nc3ccc(C(=N)N)cc3)n2)cc1 | 4.24 | 4.15 | 1.22 | < 4.00 |
| N=C(N)c1ccc(NCCCCNc2ccc(C(=N)N)cc2)cc1 | 5.34 | 4.07 | 17.2 |  |
| N=C(NCCO)c1ccc(N2CCCN(c3ccc(/C(N)=N/CCO)cc3)CC2)cc1 | 5.03 | 3.49 | 35.7 |  |
| N=C(N)c1ccc(C(=O)NCCCCNC(=O)c2ccc(C(=N)N)cc2)cc1 | < 3.00 | < 3.00 |  |  |
| N=C(N)c1ccc(-c2ccc(-c3ccc(C(=N)N)s3)s2)s1 | 5.27 | 5.17 | 1.5 |  |
| NCCCCCCCCc1ccc(CCCCN)s1 | 6.28 | 5.21 | 15.1 | 4.31 |
| N=C(N)c1ccc(NC(=O)CCCCCCCCC(=O)Nc2ccc(C(=N)N)cc2)cc1 | 4.80 | 4.20 | 4.07 |  |
| N=C(N)c1ccc(NC(=O)CCCCCC(=O)Nc2ccc(C(=N)N)cc2)cc1 | < 3.00 | < 3.00 |  |  |
| N=C(N)c1ccc(N2CCN(c3ccc(C(=N)N)cc3)CC2)cc1 | 5.51 | 4.15 | 26.2 | 4.77 |
| N=C(NCCCO)c1ccc(N2CCCN(c3ccc(/C(N)=N/CCCO)cc3)CC2)cc1 | 4.39 | 3.37 | 9.72 |  |
| N=C(N)c1ccc(NCCCCCCNc2ccc(C(=N)N)cc2)cc1 | 5.36 | 4.62 | 5.26 |  |
| CC(C)/N=C(\N)c1ccc(N2CCCN(c3ccc(/C(N)=N/C(C)C)cc3)CC2)cc1 | 4.75 | 3.41 | 25.3 |  |
| CN(CCNc1ccc(C(=N)N)cc1)c1ccc(C(=N)N)cc1 | 5.50 | 4.07 | 30.2 | 5.15 |
| N=C(N)c1ccc(N2CCCN(c3ccc(C(=N)N)cc3)CC2)cc1 | 6.60 | 5.26 | 20.4 | 4.72 |
| N=C(N)c1ccc(C(=O)Nc2cccc(NC(=O)c3ccc(C(=N)N)cc3)n2)cc1 | 3.90 | 3.63 | 1.85 |  |
| c1cc(N2CCCN(c3ccc(C4=NCCN4)cc3)CC2)ccc1C1=NCCN1 | 5.52 | 4.04 | 30.1 |  |
| N=C(N)c1ccc(-c2ccc(-c3ccc(C(=N)N)cc3)o2)cc1 [FURAMIDINE] | 5.37 | 5.13 | 2.37 |  |

| SMILES | pIC50 (Glutamate NMDA receptor [1]) | pIC50 (Glutamate NMDA receptor [2]) | Ratio IC50 [3] | pIC50 (Glutamate NMDA receptor [4]) |
| --- | --- | --- | --- | --- |
| N=C(N)NCCCCNC(=N)N |  |  | 33.6 |  |
| N=C(N)c1ccc(OCCCOc2ccc(C(=N)N)cc2)cc1 [PROPAMIDINE] | 5.26 |  |  |  |
| N=C(NC1CC1)c1ccc(N2CCCN(c3ccc(C(=N)NC4CC4)cc3)CC2)cc1 | 4.95 | 3.67 | 19.9 |  |
| N=C(N)c1ccc(NCCCCCCCNc2ccc(C(=N)N)cc2)cc1 | 5.33 | 4.60 | 5.37 |  |
| N=C(N)c1ccc(-c2ccc(-c3ccc(-c4ccc(C(=N)N)o4)s3)s2)o1 | 5.30 | 4.93 | 4.26 |  |
| CC(C)(C)/N=C(\N)c1ccc(N2CCCN(c3ccc(/C(N)=N/C(C)(C)C)cc3)CC2)cc1 | 4.46 | 3.25 | 16.8 |  |
| NC(N)=NCCCCN=C(N)N [ARCAINE] | 5.34 | 3.71 |  | 4.61 |
| N=C(N)c1ccc(C(=O)NCCCCCCNC(=O)c2ccc(C(=N)N)cc2)cc1 | 3.58 | 2.92 | 4.59 |  |
| N=C(N)c1ccc(-c2ccc(-c3ccc(C(=N)N)cc3)c(F)c2)cc1 | 5.00 | 4.47 | 4.63 |  |
| N=C(N)c1ccc(NC(=O)c2ccc(C(=O)Nc3ccc(C(=N)N)cc3)o2)cc1 | 3.82 | 3.82 | 1.01 |  |
| N=C(N)c1ccc(NC(=O)CCCC(=O)Nc2ccc(C(=N)N)cc2)cc1 | 3.64 | 3.17 | 2.81 | 4.26 |
| CC(C)/N=C(/N)c1ccc(N2CCN(c3ccc(/C(N)=N\C(C)C)cc3)CC2)cc1 | 4.67 | 3.26 | 32.9 |  |
| N=C(N)c1ccc(NCCCNc2ccc(C(=N)N)cc2)cc1 | 5.00 | 3.83 | 17 | 4.11 |
| N=C(N)c1ccc(OCc2cccc(COc3ccc(C(=N)N)cc3)c2)cc1 | 6.10 | 5.17 | 9.04 | 5.40 |
| CCCC/N=C(/N)c1ccc(N2CCN(c3ccc(/C(N)=N\CCCC)cc3)CC2)cc1 | 4.99 | 3.86 | 16 |  |
| N=C(N)c1ccc(NC(=O)CCCCCCCC(=O)Nc2ccc(C(=N)N)cc2)cc1 | 4.58 | 3.95 | 4.25 |  |
| CCCNC(=N)c1ccc(N2CCN(c3ccc(C(=N)NCCC)cc3)CC2)cc1 | 4.80 | 3.43 | 21.8 |  |
| N=C(N)c1ccc(-c2ccc(-c3ccc(C(=N)N)cc3)s2)cc1 | 5.18 | 4.75 | 2.61 |  |
| N=C(NC1CC1)c1ccc(N2CCN(c3ccc(C(=N)NC4CC4)cc3)CC2)cc1 | 4.71 | 3.33 | 21.8 |  |
| N=C(N)c1ccc(NC(=O)CCCCCCC(=O)Nc2ccc(C(=N)N)cc2)cc1 | 4.64 | 3.77 | 7.25 |  |
| N=C(N)c1ccc(-c2ccc(-c3ccc(-c4ccc(C(=N)N)cc4)nc3)cn2)cc1 | 4.57 | 4.52 | 1.24 |  |
